{
  "source": "paper PMC11596327",
  "about": "(Chemistry (Weinheim an der Bergstrasse, Germany), 2023)",
  "key": {"[1]": {"molecular_target": "T1, Caspase-7 wt (Homo sapiens, UniProt P55210)", "T1 sequence (P55210 24-198 limits assumed)": "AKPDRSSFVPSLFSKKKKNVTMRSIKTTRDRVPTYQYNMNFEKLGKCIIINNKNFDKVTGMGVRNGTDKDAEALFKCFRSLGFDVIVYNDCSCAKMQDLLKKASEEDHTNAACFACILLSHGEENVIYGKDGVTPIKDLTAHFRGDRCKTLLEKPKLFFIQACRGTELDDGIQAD", "T1 sequence (P55210 207-303 limits assumed)": "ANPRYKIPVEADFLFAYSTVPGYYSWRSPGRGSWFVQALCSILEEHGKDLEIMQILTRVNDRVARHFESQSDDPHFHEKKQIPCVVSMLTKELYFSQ", "test": "Fluorometric steady-state kinetics assay", "format": "biochemical", "settings": "C7 pre-saturated with DICA (DICA-C7)", "procedure,_shortened": "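Fluorometric steady-state kinetic assays on wild-type C7 and wild-type C3. Both IC50 and Ki were derived. Ki came from fitting a non-competitive inhibitor equation. Values are reported with confidence intervals at the 95% level.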"}, "[2]": {"molecular_target": "T2, C7 wt (Homo sapiens, UniProt P55210)", "T2 sequence (P55210 24-198 limits assumed)": "T1 sequence (P55210 24-198 limits assumed)", "T2 sequence (P55210 207-303 limits assumed)": "T1 sequence (P55210 207-303 limits assumed)", "test": "Fluorometric stopped-flow pre-steady state kinetics assay", "format": "biochemical", "settings": "with increasing concentrations of inhibitor", "procedure,_shortened": "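Fluorescence stopped-flow on wild-type caspase-7. Progress curves were recorded with test compound at 6 to 500 uM or with DMSO alone, and a covalent allosteric inhibitor served as the assay-development control. Each curve was fitted individually to a pre-steady-state burst equation plus linear steady-state rate to give burst amplitude and k_burst. SE comes from a 95% confidence interval.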"}, "[3]": {"molecular_target": "T3, C7 (Homo sapiens, UniProt P55210)", "T3 sequence (P55210 24-198 limits assumed)": "T1 sequence (P55210 24-198 limits assumed)", "T3 sequence (P55210 207-303 limits assumed)": "T1 sequence (P55210 207-303 limits assumed)", "test": "Differential scanning fluorimetry", "format": "binding", "settings": "DICA-saturated C7 plus Ac-DEVD-CMK"}},
  "data": [
    {"smiles": "O=C(COc1ccc(Cl)cc1Cl)NCCS", "note": "[DICA, 2-(2,4-Dichlorophenoxy)-N-(2-mercaptoethyl)-acetamide, reference compound]", "values": [
      {"measurement": "turnover of Ac-DEVD-AFC substrate", "setting": "[1]", "value": "no turnover"},
      {"measurement": "burst amplitude", "setting": "[2]", "value": "decrease"},
      {"measurement": "burst phase rate constant (kburst)", "setting": "[2]", "value": "no change"},
      {"measurement": "formation of physical enzyme-substrate-inhibitor (ESI) complex", "setting": "[3]", "value": "able to physically bind substrate and DICA simultaneously"}
    ]}
  ]
}
